species: Cavia porcellus; test: Inhibition of electrically induced contractions on the guinea pig ileum; assay type: functional; details: read-out: ED50 (the source's name)
Outline: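 Guinea pig ileum contractions evoked by coaxial stimulation at 0.1 Hz, 0.5-ms pulses, supramaximal voltage, recorded isometrically; dose-response curves built with 15-min washout between doses.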

SMILES	EC50
CC(=O)O.CCN(C(=O)CNC(=O)[C@@H](CCCN=C(N)N)NC(=O)[C@@H](N)Cc1ccc(O)cc1)[C@@H](Cc1ccccc1F)C(N)=O	0.39 nM
CC(=O)O.CCN(C(=O)CNC(=O)[C@@H](CCCN=C(N)N)NC(=O)[C@@H](N)Cc1ccc(O)cc1)[C@@H](Cc1ccc(Cl)cc1)C(N)=O	0.64 nM
CC(=O)O.CCN(C(=O)CNC(=O)[C@@H](CCSC)NC(=O)[C@@H](N)Cc1ccc(O)cc1)[C@@H](Cc1ccc([N+](=O)[O-])cc1)C(N)=O	1.2 nM
CC(=O)O.CCN(CCc1ccccc1[N+](=O)[O-])C(=O)CNC(=O)[C@@H](CCCN=C(N)N)NC(=O)[C@H](Cc1ccc(O)cc1)N=C(N)N	1.2 nM
CC(=O)O.CCN(CCc1ccc(F)cc1)C(=O)CNC(=O)[C@@H](CCCN=C(N)N)NC(=O)[C@H](Cc1ccc(O)cc1)N=C(N)N	6.8 nM
CC(=O)O.CCN(C(=O)CNC(=O)[C@@H](CCCN=C(N)N)NC(=O)[C@H](Cc1ccc(O)cc1)N=C(N)N)[C@@H](Cc1ccc(F)cc1)C(N)=O	0.09 nM
NC(N)=NCCC[C@@H](NC(=O)[C@@H](N)Cc1ccc(O)cc1)C(=O)NCCSCCc1ccc([N+](=O)[O-])cc1	42000 nM
CC(=O)O.CCN(Cc1ccccc1F)C(=O)CNC(=O)[C@@H](CCCN=C(N)N)NC(=O)[C@H](Cc1ccc(O)cc1)N=C(N)N	20.6 nM
CCN(Cc1c(F)c(F)c(F)c(F)c1F)C(=O)CNC(=O)[C@@H](CCCN=C(N)N)NC(=O)[C@@H](N)Cc1ccc(O)cc1	820 nM
CC(=O)O.CCN(CCc1ccc([N+](=O)[O-])cc1)C(=O)CNC(=O)[C@@H](CCSC)NC(=O)[C@@H](N)Cc1ccc(O)cc1	41 nM
CC(=O)O.CCN(Cc1ccc([N+](=O)[O-])cc1)C(=O)CNC(=O)[C@@H](CCCN=C(N)N)NC(=O)[C@H](Cc1ccc(O)cc1)N=C(N)N	470 nM
CC(=O)O.CN(C(=O)CNC(=O)[C@@H](CCCN=C(N)N)NC(=O)[C@@H](N)Cc1ccc(O)cc1)[C@@H](Cc1ccc([N+](=O)[O-])cc1)C(N)=O	36.5 nM
CC(=O)O.CCN(C(=O)CNC(=O)[C@@H](CCCN=C(N)N)NC(=O)[C@@H](N)Cc1ccc(O)cc1)[C@@H](Cc1ccc(Cl)c(Cl)c1)C(N)=O	0.79 nM
CCN(CCc1ccccn1)C(=O)CNC(=O)[C@@H](CCCN=C(N)N)NC(=O)[C@@H](N)Cc1ccc(O)cc1	510 nM

test system: Mus musculus; test: Antinociceptive activity of perorally administered compound in phenyl-p-benzoquinone induced writhing mice; assay type: functional; details: po
Outline: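 Female CD1 mice, groups of five to six, dosed orally by blunt intragastric needle (10 mL kg-1) 30 min before ip phenyl-p-benzoquinone 2.5 mg kg-1. Abdominal constrictions/hind-limb extensions counted over 2.5 min starting 10 min after PBQ. ED50 = dose halving writhes versus vehicle, by linear regression.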

SMILES	ED50
CC(=O)O.CCN(C(=O)CNC(=O)[C@@H](CCCN=C(N)N)NC(=O)[C@@H](N)Cc1ccc(O)cc1)[C@@H](Cc1ccccc1F)C(N)=O	5.9 mg/kg
CC(=O)O.CCN(CCc1ccccc1[N+](=O)[O-])C(=O)CNC(=O)[C@@H](CCCN=C(N)N)NC(=O)[C@H](Cc1ccc(O)cc1)N=C(N)N	76.1 mg/kg
CC(=O)O.CCN(CCc1ccc(F)cc1)C(=O)CNC(=O)[C@@H](CCCN=C(N)N)NC(=O)[C@H](Cc1ccc(O)cc1)N=C(N)N	5.3 mg/kg
CC(=O)O.CCN(C(=O)CNC(=O)[C@@H](CCCN=C(N)N)NC(=O)[C@H](Cc1ccc(O)cc1)N=C(N)N)[C@@H](Cc1ccc(F)cc1)C(N)=O	25.6 mg/kg
CC(=O)O.CCN(C(=O)CNC(=O)[C@@H](CCCN=C(N)N)NC(=O)[C@@H](N)Cc1ccc(O)cc1)[C@@H](Cc1ccc(Cl)c(Cl)c1)C(N)=O	29.2 mg/kg

test system: Mus musculus; test: Antinociceptive activity of subcutaneously administered compound in acetic acid (AA) induced writhing mice; assay type: functional; details: sc
Outline: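 Male TFW mice, groups of five to six, given drug subcutaneously (10 mL kg-1), then ip acetic acid 0.6% at 25 mL kg-1. Writhes counted for 5 min beginning 15 min after acetic acid. ED50 = dose reducing writhes 50% versus vehicle, by linear regression.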

SMILES	ED50
CC(=O)O.CCN(C(=O)CNC(=O)[C@@H](CCCN=C(N)N)NC(=O)[C@@H](N)Cc1ccc(O)cc1)[C@@H](Cc1ccccc1F)C(N)=O	0.0009 mg/kg
CC(=O)O.CCN(C(=O)CNC(=O)[C@@H](CCCN=C(N)N)NC(=O)[C@@H](N)Cc1ccc(O)cc1)[C@@H](Cc1ccc(Cl)cc1)C(N)=O	0.03 mg/kg
CC(=O)O.CCN(C(=O)CNC(=O)[C@@H](CCSC)NC(=O)[C@@H](N)Cc1ccc(O)cc1)[C@@H](Cc1ccc([N+](=O)[O-])cc1)C(N)=O	0.0015 mg/kg
CC(=O)O.CCN(CCc1ccccc1[N+](=O)[O-])C(=O)CNC(=O)[C@@H](CCCN=C(N)N)NC(=O)[C@H](Cc1ccc(O)cc1)N=C(N)N	0.03 mg/kg
CC(=O)O.CCN(CCc1ccc(F)cc1)C(=O)CNC(=O)[C@@H](CCCN=C(N)N)NC(=O)[C@H](Cc1ccc(O)cc1)N=C(N)N	0.02 mg/kg
CC(=O)O.CCN(C(=O)CNC(=O)[C@@H](CCCN=C(N)N)NC(=O)[C@H](Cc1ccc(O)cc1)N=C(N)N)[C@@H](Cc1ccc(F)cc1)C(N)=O	0.002 mg/kg
CC(=O)O.CCN(Cc1ccccc1F)C(=O)CNC(=O)[C@@H](CCCN=C(N)N)NC(=O)[C@H](Cc1ccc(O)cc1)N=C(N)N	0.81 mg/kg
CC(=O)O.CCN(CCc1ccc([N+](=O)[O-])cc1)C(=O)CNC(=O)[C@@H](CCSC)NC(=O)[C@@H](N)Cc1ccc(O)cc1	0.87 mg/kg
CC(=O)O.CCN(Cc1ccc([N+](=O)[O-])cc1)C(=O)CNC(=O)[C@@H](CCCN=C(N)N)NC(=O)[C@H](Cc1ccc(O)cc1)N=C(N)N	0.9 mg/kg
CC(=O)O.CN(C(=O)CNC(=O)[C@@H](CCCN=C(N)N)NC(=O)[C@@H](N)Cc1ccc(O)cc1)[C@@H](Cc1ccc([N+](=O)[O-])cc1)C(N)=O	0.25 mg/kg
CC(=O)O.CCN(C(=O)CNC(=O)[C@@H](CCCN=C(N)N)NC(=O)[C@@H](N)Cc1ccc(O)cc1)[C@@H](Cc1ccc(Cl)c(Cl)c1)C(N)=O	0.008 mg/kg

test system: Mus musculus; test: Antinociceptive activity of subcutaneously administered compound in phenyl-p-benzoquinone induced writhing mice; assay type: functional; details: Mus musculus, sc; read-out: ED50
Outline: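 Groups of five to six female CD1 mice given drug subcutaneously (10 mL kg-1) 30 min before ip phenyl-p-benzoquinone 2.5 mg kg-1. Writhes (abdominal constrictions/hind-limb extensions) counted over 2.5 min from 10 min post-PBQ. ED50, the dose giving 50% fewer writhes than vehicle, from linear regression.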

SMILES	ED50
CC(=O)O.CCN(C(=O)CNC(=O)[C@@H](CCCN=C(N)N)NC(=O)[C@@H](N)Cc1ccc(O)cc1)[C@@H](Cc1ccccc1F)C(N)=O	0.15 mg/kg
CC(=O)O.CCN(CCc1ccccc1[N+](=O)[O-])C(=O)CNC(=O)[C@@H](CCCN=C(N)N)NC(=O)[C@H](Cc1ccc(O)cc1)N=C(N)N	1.1 mg/kg
CC(=O)O.CCN(CCc1ccc(F)cc1)C(=O)CNC(=O)[C@@H](CCCN=C(N)N)NC(=O)[C@H](Cc1ccc(O)cc1)N=C(N)N	0.08 mg/kg
CC(=O)O.CCN(C(=O)CNC(=O)[C@@H](CCCN=C(N)N)NC(=O)[C@H](Cc1ccc(O)cc1)N=C(N)N)[C@@H](Cc1ccc(F)cc1)C(N)=O	0.04 mg/kg
CC(=O)O.CCN(Cc1ccccc1F)C(=O)CNC(=O)[C@@H](CCCN=C(N)N)NC(=O)[C@H](Cc1ccc(O)cc1)N=C(N)N	0.43 mg/kg
CC(=O)O.CCN(Cc1ccc([N+](=O)[O-])cc1)C(=O)CNC(=O)[C@@H](CCCN=C(N)N)NC(=O)[C@H](Cc1ccc(O)cc1)N=C(N)N	7.8 mg/kg
CC(=O)O.CCN(C(=O)CNC(=O)[C@@H](CCCN=C(N)N)NC(=O)[C@@H](N)Cc1ccc(O)cc1)[C@@H](Cc1ccc(Cl)c(Cl)c1)C(N)=O	1.79 mg/kg

test system: Mus musculus; test: Antinociceptive activity of perorally administered compound (20 mg) in phenyl-p-benzoquinone induced writhing mice; assay type: functional; details: not given
Outline: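 Female CD1 mice (Charles River), groups of five to six, dosed orally by blunt intragastric needle (10 mL kg-1) 30 min before ip PBQ at 2.5 mg kg-1. Abdominal constrictions/hind-limb extensions were counted over 2.5 min starting 10 min after PBQ. ED50 is the dose halving writhes versus vehicle, estimated by linear regression.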

SMILES	Inhibition
CC(=O)O.CCN(Cc1ccccc1F)C(=O)CNC(=O)[C@@H](CCCN=C(N)N)NC(=O)[C@H](Cc1ccc(O)cc1)N=C(N)N	16%

test system: Mus musculus; test: Antinociceptive activity in the hot plate test (central activity) in rodents, when compound administered subcutaneously; assay type: functional; details: sc
Outline: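 Male CFLP mice, groups of five to six, placed on a copper surface held at 55 °C; latency to paw licking/shaking or jumping recorded, 30-s cut-off. Drug given subcutaneously at 10 mL kg-1. ED50 = dose doubling response latency versus vehicle, by parallel-line probit analysis.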

SMILES	ED50
CC(=O)O.CCN(C(=O)CNC(=O)[C@@H](CCCN=C(N)N)NC(=O)[C@@H](N)Cc1ccc(O)cc1)[C@@H](Cc1ccccc1F)C(N)=O	1.95 mg/kg
CC(=O)O.CCN(CCc1ccccc1[N+](=O)[O-])C(=O)CNC(=O)[C@@H](CCCN=C(N)N)NC(=O)[C@H](Cc1ccc(O)cc1)N=C(N)N	52.9 mg/kg
CC(=O)O.CCN(CCc1ccc(F)cc1)C(=O)CNC(=O)[C@@H](CCCN=C(N)N)NC(=O)[C@H](Cc1ccc(O)cc1)N=C(N)N	20 mg/kg
CC(=O)O.CCN(C(=O)CNC(=O)[C@@H](CCCN=C(N)N)NC(=O)[C@H](Cc1ccc(O)cc1)N=C(N)N)[C@@H](Cc1ccc(F)cc1)C(N)=O	0.9 mg/kg
CC(=O)O.CCN(Cc1ccccc1F)C(=O)CNC(=O)[C@@H](CCCN=C(N)N)NC(=O)[C@H](Cc1ccc(O)cc1)N=C(N)N	14.6 mg/kg
CC(=O)O.CCN(C(=O)CNC(=O)[C@@H](CCCN=C(N)N)NC(=O)[C@@H](N)Cc1ccc(O)cc1)[C@@H](Cc1ccc(Cl)c(Cl)c1)C(N)=O	38.2 mg/kg

species: Mus musculus; test: Dose ratio in the presence and absence of the peripheral opioid antagonist in N-methyl-nalorphine in AA writhing mice; assay type: functional; details: not given
Outline: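 Acetic acid (0.6%, ip) writhing in male TFW mice; N-methylnalorphine 11.5 mg kg-1 ip 20 min before subcutaneous agonist. Writhes counted 5 min from 15 min post-irritant. Dose ratio taken as the shift between parallel regression lines with and without antagonist.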

SMILES	Ratio
CC(=O)O.CCN(C(=O)CNC(=O)[C@@H](CCCN=C(N)N)NC(=O)[C@@H](N)Cc1ccc(O)cc1)[C@@H](Cc1ccccc1F)C(N)=O	3.9
CC(=O)O.CCN(C(=O)CNC(=O)[C@@H](CCCN=C(N)N)NC(=O)[C@@H](N)Cc1ccc(O)cc1)[C@@H](Cc1ccc(Cl)cc1)C(N)=O	1.3
CC(=O)O.CCN(C(=O)CNC(=O)[C@@H](CCSC)NC(=O)[C@@H](N)Cc1ccc(O)cc1)[C@@H](Cc1ccc([N+](=O)[O-])cc1)C(N)=O	0.8
CC(=O)O.CCN(CCc1ccccc1[N+](=O)[O-])C(=O)CNC(=O)[C@@H](CCCN=C(N)N)NC(=O)[C@H](Cc1ccc(O)cc1)N=C(N)N	8.6
CC(=O)O.CCN(CCc1ccc(F)cc1)C(=O)CNC(=O)[C@@H](CCCN=C(N)N)NC(=O)[C@H](Cc1ccc(O)cc1)N=C(N)N	2.4
CC(=O)O.CCN(C(=O)CNC(=O)[C@@H](CCCN=C(N)N)NC(=O)[C@H](Cc1ccc(O)cc1)N=C(N)N)[C@@H](Cc1ccc(F)cc1)C(N)=O	6.5
CC(=O)O.CCN(Cc1ccccc1F)C(=O)CNC(=O)[C@@H](CCCN=C(N)N)NC(=O)[C@H](Cc1ccc(O)cc1)N=C(N)N	7.8
CC(=O)O.CCN(CCc1ccc([N+](=O)[O-])cc1)C(=O)CNC(=O)[C@@H](CCSC)NC(=O)[C@@H](N)Cc1ccc(O)cc1	1.1
CC(=O)O.CCN(Cc1ccc([N+](=O)[O-])cc1)C(=O)CNC(=O)[C@@H](CCCN=C(N)N)NC(=O)[C@H](Cc1ccc(O)cc1)N=C(N)N	4.6
CC(=O)O.CN(C(=O)CNC(=O)[C@@H](CCCN=C(N)N)NC(=O)[C@@H](N)Cc1ccc(O)cc1)[C@@H](Cc1ccc([N+](=O)[O-])cc1)C(N)=O	2.5
CC(=O)O.CCN(C(=O)CNC(=O)[C@@H](CCCN=C(N)N)NC(=O)[C@@H](N)Cc1ccc(O)cc1)[C@@H](Cc1ccc(Cl)c(Cl)c1)C(N)=O	9.7

From ChEMBL document CHEMBL1124464, “Peripherally acting enkephalin analogues. 2. Polar tri- and tetrapeptides” (1989)
